Results published in ChEMBL document CHEMBL1126878, “4,5-Dihydro-1-phenyl-1H-2,4-benzodiazepines: novel antiarrhythmic agents” (J Med Chem, 1993).

Legend:
Felis catus [1] = assay: Ventricular fribrillation threshold (VFT) after iv administration to anesthetized, acutely infarcted cats at 1 mg/kg; type: functional, Heart
How it was run: (§1)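 Anesthetized cats given a slow iv bolus, with single-stage LAD occlusion 10 min later. Stimulating current raised until fibrillation; three baseline sequences about 15 min apart. Pacing repeated every 15 min for 2 h after occlusion, then every 30 min, for 5 h in total. Values are the mean maximum change over 5 h in VFT (mamps) or ERP (ms); cardioversion at 14–50 J.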

Felis catus [2] = assay: Effective refractory period (ERP) after iv administration to anesthetized, acutely infarcted cats at x mg/kg; type: functional; how it was run: as §1
Canis familiaris = assay: Minimal effective dose that resulted in significant reduction in PVC frequency in conscious dogs by po administration after 24 hours of coronary artery ligation; type: functional; conditions: Canis lupus familiaris, read-out: MED
How it was run: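 Dogs (8.0–19.1 kg) underwent LAD occlusion under halothane anesthesia with Holter electrodes. 24 h after occlusion, animals with PVCs exceeding 50% of heart rate were dosed orally by gavage with agent in water (n = 4 per group). Holter recorded 1 h before and 12–24 h after dosing.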

Cavia porcellus [3] = assay: Effective dose in vivo for cardiac refractoriness (ERP) using paced guinea pig model; type: functional
How it was run: (§2)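 Guinea pig paced in vivo model. Hemodynamics recorded in normal sinus rhythm; ERP measured during brief pacing at baseline and 10 min after dosing. Bolus of 1 mL/kg via left ventricular catheter for doses <10 mg/kg; higher doses infused over 1 min. Cumulative dosing every 15 min up to the maximally tolerated dose (dP/dt reduced >50%). ED20 (ERP +20 ms) and dP/dt20 (20% drop in LV pressure-rise rate) derived by linear regression of individual dose-response curves.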

Cavia porcellus [4] = assay: Minimal effective dose that resulted in significant delay in the onset of arrhythmias in guinea pig with iv administration of aconitine hydrochloride; type: functional; conditions: read-out: MED
How it was run: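 Guinea pigs (n = 6 per dose, parallel groups) received agent or saline iv (1 mL/kg) 10 min before a lethal aconitine hydrochloride challenge (34 μg/kg iv). Times to first PVC, sustained VT and VF (>15 s) were recorded and compared with concurrent controls by one-way ANOVA. MED taken from an ascending semilogarithmic dose escalation as the dose giving significant delay in arrhythmia onset.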

Cavia porcellus [5] = assay: In vivo index of cardiac contractility using paced guinea pig model; type: functional; how it was run: as §2
[6] = target: Sodium channel protein type 5 subunit alpha (cardiac sodium channel) (Rattus norvegicus, UniProt P15389); assay: in vitro; conditions: sodium channel from cardiac myocytes, probe [3H]batrachotoxin ([3H]BTX)
Felis catus [7] = assay: Ventricular fribrillation threshold (VFT) after iv administration to anesthetized, acutely infarcted cats at 0.3 mg/kg; type: functional, Heart; how it was run: as §1

Sodium channel protein type 5 subunit alpha (cardiac sodium channel), sequence (P15389 whole entry): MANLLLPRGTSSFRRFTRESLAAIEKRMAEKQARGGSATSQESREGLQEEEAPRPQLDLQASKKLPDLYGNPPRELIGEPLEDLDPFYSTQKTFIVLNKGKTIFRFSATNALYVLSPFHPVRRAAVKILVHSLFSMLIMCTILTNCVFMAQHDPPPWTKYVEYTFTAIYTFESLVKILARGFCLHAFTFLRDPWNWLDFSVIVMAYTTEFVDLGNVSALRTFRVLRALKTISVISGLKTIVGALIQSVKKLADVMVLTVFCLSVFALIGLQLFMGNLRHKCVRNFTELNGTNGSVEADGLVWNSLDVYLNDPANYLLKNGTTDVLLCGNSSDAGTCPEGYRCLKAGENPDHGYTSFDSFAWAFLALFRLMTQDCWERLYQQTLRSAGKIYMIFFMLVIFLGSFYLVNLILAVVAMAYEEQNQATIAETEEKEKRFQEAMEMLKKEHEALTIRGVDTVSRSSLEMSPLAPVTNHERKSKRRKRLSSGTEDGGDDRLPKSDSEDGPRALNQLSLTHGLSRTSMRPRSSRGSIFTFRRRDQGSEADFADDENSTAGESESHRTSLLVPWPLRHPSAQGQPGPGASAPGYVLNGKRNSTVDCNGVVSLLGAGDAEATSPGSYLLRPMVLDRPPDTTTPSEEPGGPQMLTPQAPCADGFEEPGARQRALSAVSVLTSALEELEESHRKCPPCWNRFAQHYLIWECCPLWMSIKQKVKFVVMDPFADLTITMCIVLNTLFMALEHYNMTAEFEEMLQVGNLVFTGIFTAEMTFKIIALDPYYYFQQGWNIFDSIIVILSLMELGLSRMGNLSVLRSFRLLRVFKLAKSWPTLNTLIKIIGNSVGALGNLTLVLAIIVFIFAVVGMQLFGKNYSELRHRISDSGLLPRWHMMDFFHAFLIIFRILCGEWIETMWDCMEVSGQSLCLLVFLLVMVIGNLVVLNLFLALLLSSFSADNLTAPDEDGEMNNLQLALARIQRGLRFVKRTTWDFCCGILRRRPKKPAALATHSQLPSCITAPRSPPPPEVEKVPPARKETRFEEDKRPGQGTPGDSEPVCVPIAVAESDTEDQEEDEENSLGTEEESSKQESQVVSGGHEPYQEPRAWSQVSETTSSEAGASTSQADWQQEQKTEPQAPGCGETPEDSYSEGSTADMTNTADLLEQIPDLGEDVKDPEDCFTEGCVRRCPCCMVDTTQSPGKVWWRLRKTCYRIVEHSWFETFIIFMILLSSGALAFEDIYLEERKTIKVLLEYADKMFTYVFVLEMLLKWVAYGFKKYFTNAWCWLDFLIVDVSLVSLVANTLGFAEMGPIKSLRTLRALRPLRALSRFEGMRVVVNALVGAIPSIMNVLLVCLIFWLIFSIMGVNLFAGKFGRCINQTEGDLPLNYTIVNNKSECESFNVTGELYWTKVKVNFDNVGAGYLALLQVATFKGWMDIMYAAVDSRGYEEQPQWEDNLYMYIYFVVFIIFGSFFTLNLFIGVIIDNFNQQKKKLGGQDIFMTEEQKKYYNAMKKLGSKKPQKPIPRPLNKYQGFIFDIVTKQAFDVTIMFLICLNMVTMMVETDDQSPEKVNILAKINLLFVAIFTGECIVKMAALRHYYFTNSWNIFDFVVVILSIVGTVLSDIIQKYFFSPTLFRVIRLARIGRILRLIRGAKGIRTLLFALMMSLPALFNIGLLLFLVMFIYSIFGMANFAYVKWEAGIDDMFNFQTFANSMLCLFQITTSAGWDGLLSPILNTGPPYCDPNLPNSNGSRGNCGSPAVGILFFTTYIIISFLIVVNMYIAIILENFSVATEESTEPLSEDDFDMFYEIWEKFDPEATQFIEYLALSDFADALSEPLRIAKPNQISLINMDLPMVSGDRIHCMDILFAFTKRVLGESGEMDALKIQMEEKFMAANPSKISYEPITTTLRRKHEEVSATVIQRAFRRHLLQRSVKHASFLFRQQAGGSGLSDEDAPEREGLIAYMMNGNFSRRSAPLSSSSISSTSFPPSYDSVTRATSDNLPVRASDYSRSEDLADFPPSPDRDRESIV

SMILES | VFT (Felis catus [1]) [mA] | ERP (Felis catus [2]) [ms] | minimal effective dose (Canis familiaris) [mg/kg] | ED20 (Cavia porcellus [3]) [mg/kg] | minimal effective dose (Cavia porcellus [4]) [mg/kg] | dP/dt20 (Cavia porcellus [5]) [mg/kg] | inhibition at 10 µM [6] [%] | VFT (Felis catus [7]) [mA]
CN1Cc2ccccc2C(c2ccccc2)N=C1CCc1ccc(Cl)cc1.O=C(O)/C=C/C(=O)O (configuration not stated) | 93 | 45 | 3 | 0.1 | 3 | 0.85 | 97 | 
CCC1=NC(C(C)=O)(c2ccccc2)c2ccccc2CN1C.O=C(O)/C=C/C(=O)O (configuration not stated) |  |  |  | 0.9 |  | 0.45 | 28 | 
CC(C)C1=NC(C)(c2ccccc2)c2ccccc2CN1C (configuration not stated) |  |  |  | 0.8 |  | 0.7 | 50 | 
CN1Cc2ccccc2C(c2ccccc2)N=C1N1CCCC1 (configuration not stated) |  |  |  | 0.2 |  |  | 100 | 
CN1Cc2ccccc2C(c2ccc(Cl)cc2)N=C1CCc1ccccc1 (configuration not stated) |  |  |  | 0.2 |  | 0.2 | 96 | 
CN1Cc2ccccc2[C@@H](c2ccccc2)N=C1CCc1ccccc1.Cl |  | 13 | 3 | 0.03 | 0.1 | 0.03 |  | 37
COc1ccc(CCC2=NC(c3ccccc3)c3ccccc3CN2C)cc1.Cl (configuration not stated) |  |  |  | 0.1 |  | 0.66 | 91 | 
CN1Cc2ccccc2C(Cc2ccccc2)N=C1CCc1ccccc1.O=C(O)/C=C/C(=O)O (configuration not stated) |  |  |  | 0.2 |  | 0.04 | 97 | 
CN1Cc2ccccc2C(C)(c2ccccc2)N=C1CN1CCOCC1 (configuration not stated) |  |  |  | 2.4 |  | 0.1 | 51 | 
CCC1=NCc2ccccc2C(c2ccccc2)N1Cc1ccccc1.Cl (configuration not stated) |  |  |  | > 3 |  | 0.3 | 97 | 
CCC1=NC(c2ccccc2)c2ccc3ccccc3c2CN1C (configuration not stated) |  |  |  | 0.3 |  | 0.06 | 98 | 
CN1Cc2ccccc2C(c2ccccc2)N=C1Cc1ccccc1.Cl (configuration not stated) |  |  |  | 0.3 |  | 0.15 | 95 | 
CCC1=NC(c2cccc3ccccc23)c2ccccc2CN1C (configuration not stated) |  |  |  | 0.6 |  | 0.2 | 94 | 
C=C[C@H]1CN2CC[C@H]1C[C@@H]2[C@@H](O)c1ccnc2ccc(OC)cc12 [QUINIDINE] |  |  | 30 | 7.2 | 1 | 2.5 | 68 | 
CN1CCN(CC2=NC(c3ccccc3)c3ccccc3CN2C)CC1.O=C(O)/C=C/C(=O)O (configuration not stated) |  |  |  | 0.4 |  | 0.1 | 38 | 
CCN(CC)CCNC(=O)c1ccc(NS(C)(=O)=O)cc1 [SEMATILIDE] |  |  |  | 1.9 |  | 18.7 | 0 | 
CCCC1=NC(c2ccccc2)c2ccccc2CN1C.Cl (configuration not stated) |  |  |  | 0.4 |  | 0.8 | 72 | 
CN1Cc2ccccc2C(c2ccccc2)N=C1N.Cl (configuration not stated) |  |  |  | 1.7 |  | 1 | 91 | 
COc1ccc(C2N=C(CCc3ccccc3)N(C)Cc3ccccc32)cc1.Cl (configuration not stated) |  |  |  | 0.1 |  | 0.1 | 95 | 
CCC1=NC(c2ccccc2)c2ccccc2C(c2ccccc2)N1C (configuration not stated) |  |  |  | > 20 |  | 0.01 | 97 | 
CCOC(=O)C1(c2ccccc2)N=C(CC)N(C)Cc2ccccc21.O=C(O)/C=C/C(=O)O (configuration not stated) |  | 47 | 3 | 0.4 | < 3 | 0.1 | 56 | 84
CN1Cc2ccccc2C(C)(c2ccccc2)N=C1CCl (configuration not stated) |  |  |  | 0.4 |  | 0.002 | 82 | 
CC1=NC(C)(c2ccccc2)c2ccccc2CN1C.O=C(O)/C=C/C(=O)O (configuration not stated) |  |  |  | 0.8 |  | 0.9 | 71 | 
CCCCCC1=NC(c2ccccc2)c2ccccc2CN1C.Cl (configuration not stated) |  |  |  | 0.1 |  | 0.08 | 95 | 
CCC1=NC(COC)(c2ccccc2)c2ccccc2CN1C (configuration not stated) |  |  |  | 2.5 |  | 0.1 | 45 | 
CN(C)CC1=NC(c2ccccc2)c2ccccc2CN1C.O=C(O)/C=C/C(=O)O (configuration not stated) |  |  |  | 0.6 |  |  | 44 | 
CN1Cc2ccccc2C(c2ccccc2)N=C1CN1CCOCC1.O=C(O)/C=C/C(=O)O (configuration not stated) |  |  |  | 0.25 |  | 0.11 | 57 | 
